# FID counter = counter-screen for HCV NS3 helicase inhibitors: DNA intercalator displacement; DNA fluorescent intercalator displacement, fluorescence; inhibition, % at 7.9 µM; actives 0.17% (n = 290,000); AID 1845; in the data active = inhibition above about 37%;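 note: 0% = vehicle and 100% = reference compound; higher means more ethidium bromide displaced from hairpin DNA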
# p-CIP stab down = p/CIP protein destabilization | F442A p/CIP-EGFP cells, EGFP fluorescence, 16 h | decrease of EGFP signal, % at 10 µM | actives 0.01% (n = 290,000) | AID 1984;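 active = EGFP signal decrease of at least 30% at 10 µM or well 3 SD below plate mean, unless failing retest; inactive = the rest, including hits failing retest or dose response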
# GPR7 antag = human neuropeptides B/W receptor 1 antagonism; GPR7-expressing cells, fluorescence antagonist assay; P48145; inhibition, % at 4.4 µM; AID 1861; actives 1.1% (n = 290,000); in the data active = inhibition above about 16%, passing the limit was not always enough;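 note: cells stimulated with the agonist NPW; 0% = agonist with vehicle and 100% = vehicle without agonist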
# Target sequence (P48145 whole entry, looked up): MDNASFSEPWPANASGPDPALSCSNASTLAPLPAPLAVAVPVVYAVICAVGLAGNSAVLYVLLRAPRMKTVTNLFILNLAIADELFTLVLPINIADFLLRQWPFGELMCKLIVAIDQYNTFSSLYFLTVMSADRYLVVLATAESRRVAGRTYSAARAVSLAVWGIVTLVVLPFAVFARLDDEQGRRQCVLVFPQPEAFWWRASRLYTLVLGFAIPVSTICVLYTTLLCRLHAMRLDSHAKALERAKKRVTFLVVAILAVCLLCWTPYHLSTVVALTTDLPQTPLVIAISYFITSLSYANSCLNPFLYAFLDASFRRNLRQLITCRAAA
# NS3 helicase inh = blocks Hepatitis C virus NS3 helicase unwinding | NS3 helicase DNA unwinding, Cy5 molecular beacon fluorescence | inhibition, % at 10.9 µM | actives 0.56% (n = 290,000);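 active = inhibition above the mean of all tested compounds plus 3 SD, set per campaign, cut at about 35% in these data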;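 note: 0% = DMSO wells and 100% = thioflavine S control wells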
#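 Measured by: Cy5 fluorescence, 0 and 60 min reads / Assay system: NS3 helicase fragment of HCV / Control set: low DMSO, high thioflavine S at 110 µM / Times: 1 h reaction at 25 °C, ATP-initiated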
# core dimer inh = blocks dimerization of HCV core protein; TR-FRET GST/Flag-core106 dimerization, 1536-well; inhibition, % at 5 µM; actives 0.33% (n = 300,000); AID 1899;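 active = inhibition above the mean of all tested compounds plus 3 SD, set per screening campaign, cut at about 45% in these data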
#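 System: GST-tagged and Flag-tagged HCV core protein residues 1-106 / Input: core106 proteins, GST 13.5 nM and Flag 17 nM / Buffer or medium: KF-containing HEPES buffer, pH 7.45, DTT, CHAPS, BSA / Probe or stimulus: Eu-anti-GST and XL665-anti-Flag labelled anti-tag antibodies / Schedule: 4 h, 22.5 °C incubation / Technique: TR-FRET 671 and 617 nm emission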
# GPR7 antag cf = human GPR7 antagonism, confirmation assay. shares compounds with GPR7 antag. GPR7-expressing cells, calcium fluorescence antagonist mode. inhibition, % at 4.4 µM. actives 52% (n = 2,400); in the data active = inhibition above about 24%;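 note: stimulated with the GPR7 agonist NPW; 0% = agonist plus vehicle and 100% = vehicle alone without agonist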
# MCHR1 antag = MCHR1 (human) antagonism in GPR7 counter-screen; inhibition, % at 4.4 µM; shares compounds with GPR7 antag; MCHR1-expressing cells, fluorescence antagonist assay; AID 2148; actives 62% (n = 2,400); in the data active = inhibition above about 22%;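 note: 0% = vehicle with agonist and 100% = vehicle without agonist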
# * marks the source's active call; other numbers are inactive results; nt = not tested or not shown. An excerpt weighted towards active compounds, which were near 1.9% of everything screened.
SMILES,FID counter,p-CIP stab down,GPR7 antag,NS3 helicase inh,core dimer inh,GPR7 antag cf,MCHR1 antag
CCn1c(Cc2ccccc2)nnc1SCc1ccc([N+](=O)[O-])cc1,-15,5,32*,-1,2,14,-2
CCOc1cccc(/C=N/NC(=O)c2cc(C3CC3)[nH]n2)c1O,-23,4,-3,3,-2,nt,nt
CCCCN(C)CCNC(=O)c1cn(C)c(=O)c2c1c1ccccc1n2C,2,-2,19,7,0,nt,nt
O=C(NC1CCSc2ccccc21)c1cccc(OC(F)F)c1 (configuration not stated),-15,-10,18,-7,14,nt,nt
Cc1ccc(CN(c2ccc(C(=O)N3CCc4ccccc4C3)cc2)S(C)(=O)=O)cc1,-31,-13,33*,-12,7,32*,47*
O=C(NC1CCCC1)C(c1ccccc1)N(Cc1ccc(F)cc1)C(=O)c1csnn1 (configuration not stated),-27,-6,5,0,-2,nt,nt
N#Cc1c(NC(=O)CSc2nnc(-c3ccccc3)o2)sc2c1CCCC2,-5,-1,-1,26,-23,nt,nt
c1ccc(Nc2nnc(-c3cccnc3)s2)cc1,-7,-22,41*,15,-9,-1,14
O=C(NC1CCCC1)C(c1ccc(F)cc1)N(Cc1ccccc1)C(=O)c1csnn1 (configuration not stated),-35,-8,23*,-3,-2,32*,22*
Cc1ccccc1CC1(CO)CCCN(C(=O)c2ccc3ncccc3c2)C1 (configuration not stated),-33,4,10,-2,1,nt,nt
OC(CNCc1ccco1)Cn1c2ccccc2c2ccccc21 (configuration not stated),27,-14,21*,-61,-12,19,14
CCOc1ccc(C(=O)Nc2cccc3ncccc23)cc1Cl,-16,-14,0,23,-11,nt,nt
c1ccc(CNCCC(Cc2ccccc2)c2ccco2)cc1 (configuration not stated),22,-33,23*,-58,2,28*,35*
Cc1sc(NC(=O)c2ccco2)c(CN2CCN(c3ccccn3)CC2)c1C,-4,-5,32*,-10,7,13,49*
NCC(c1ccc(Cl)cc1Cl)c1c[nH]c2ccccc12 (configuration not stated),12,0,51*,-80,-2,61*,69*
O=C(Nc1nnc(Cc2ccccc2)s1)C1CCN(C(=O)c2ccco2)CC1,-44,-15,-3,18,-6,nt,nt
CCOC(=O)c1ccc(NC(=O)c2cccc(S(=O)(=O)N3CCOCC3)c2)cc1,-10,-9,24*,1,-3,21,75*
C/C(=N\NC(=O)Cc1ccc([N+](=O)[O-])cc1)c1cccnc1,-3,8,23*,-3,nt,0,16
CC(=O)c1ccc(-n2nnnc2SCC(=O)N2CCc3ccccc3C2)cc1,-23,1,29*,1,nt,10,12
Cc1ccc(NC(=S)N(CCCN2CCCC2)Cc2cccn2Cc2ccc(Cl)cc2)cc1Cl,35,-4,15,-72,3,nt,nt
COc1ccc(-c2csc(NC(=O)c3ccccc3NS(=O)(=O)c3ccc(F)c(F)c3)n2)cc1,14,-4,69*,5,22,52*,59*
CCN(CC)S(=O)(=O)c1ccc(NC(=O)c2ccc(N(C)S(C)(=O)=O)cc2)cc1,-20,4,32*,1,1,44*,58*
Cc1ccc(N=C2C(=O)Nc3ccccc32)cc1,-4,4,-7,-5,11,nt,nt
CC(C)OCCCN1CN(S(=O)(=O)c2cccs2)c2nc3ccccc3nc21,-15,-3,-8,-2,2,nt,nt
CCSc1nc(-c2ccccc2)c(C#N)c(=O)[nH]1,-8,-7,-7,15,0,nt,nt
